Assays:
Saccharomyces cerevisiae [1] = test: Growth inhibition of WSC4-deficient Saccharomyces cerevisiae YHL028W mutant at 20 ug/disc 24 to 48 hrs by agar diffusion assay; format: functional; details: read-out: DIZ
In short: (§1)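 S. cerevisiae deletion mutants or wild type grown on YPD, seeded into liquid agar medium at an optical density of 0.1. 6 mm paper discs soaked with methanolic compound solution were placed on the plates and incubated at 30 °C. Growth was checked after 1 and 2 days, and the inhibition zone diameter was recorded in mm.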

SW-620 = test: Cytotoxicity against human SW620 cells; format: functional
HUVEC = test: Cytotoxicity against human HUVEC cells after 24 hrs by MTT assay; format: cell-based
In short: (§2)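 MTT assay. Cells were seeded at 50,000 cells/mL in medium with 10% fetal calf serum and grown for two days at 37 °C, 10% CO2. Serial dilutions of compound were then added for 24 h. MTT was added (final 0.5 mg/mL) for 2 h, and the formazan was pelleted, washed, dissolved in isopropanol with 0.4% HCl and read at 590 nm. IC50 is the concentration giving 50% of untreated-control absorbance, taken from dose-response curves; mean of two parallel experiments.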

Saccharomyces cerevisiae [2] = test: Growth inhibition of RCK1-deficient Saccharomyces cerevisiae YGL158W mutant at 20 ug/disc after 24 to 48 hrs by agar diffusion assay; format: functional; details: read-out: DIZ; in short: as §1
SK-MEL-2 = test: Cytotoxicity against human SK-MEL-2 cells; format: functional
SR = test: Cytotoxicity against human SR cells; format: functional
[3] = Cytotoxicity against human 786-O cells; format: functional
KM12 = test: Cytotoxicity against human KM12 cells; format: functional
SK-OV-3 = test: Cytotoxicity against human SKOV3 cells; format: functional
TK-10 = test: Cytotoxicity against human TK10 cells; format: functional
NCI-H23 = test: Cytotoxicity against human NCI-H23 cells; format: functional
HCT-116 = test: Cytotoxicity against human HCT116 cells; format: functional
NCI-H322M = test: Cytotoxicity against human NCI-H322M cells; format: functional
Saccharomyces cerevisiae [4] = test: Growth inhibition of SOD1-deficient Saccharomyces cerevisiae YJR104C mutant at 20 ug/disc after 24 to 48 hrs by agar diffusion assay; format: functional; details: read-out: DIZ; in short: as §1
UACC-62 = test: Cytotoxicity against human UACC62 cells; format: functional
IGROV-1 = test: Cytotoxicity against human IGROV1 cells; format: functional
T47D = test: Cytotoxicity against human T47D cells; format: functional
DU-145 = test: Cytotoxicity against human DU145 cells; format: functional
A498 [5] = test: Cytotoxicity against human A498 cells; format: functional
SF-539 = test: Cytotoxicity against human SF539 cells; format: functional
SK-MEL-5 = test: Cytotoxicity against human SK-MEL-5 cells; format: functional
NCI-H522 = test: Cytotoxicity against human NCI-H522 cells; format: functional
MDA-MB-231 = test: Cytotoxicity against human MDA-MB-231 cells; format: functional
Saccharomyces cerevisiae [6] = test: Growth inhibition of GSH2-deficient Saccharomyces cerevisiae YOL049W mutant at 20 ug/disc after 24 to 48 hrs by agar diffusion assay; format: functional; details: read-out: DIZ; in short: as §1
MCF7 = test: Cytotoxicity against human MCF7 cells; format: functional
HCC 2998 = test: Cytotoxicity against human HCC2998 cells; format: functional
Saccharomyces cerevisiae [7] = test: Growth inhibition of COX17-deficient Saccharomyces cerevisiae YLL009C mutant at 20 ug/disc after 24 to 48 hrs by agar diffusion assay; format: functional; details: read-out: DIZ; in short: as §1
OVCAR-3 = test: Cytotoxicity against human OVCAR3 cells; format: functional
COLO 205 = test: Cytotoxicity against human COLO205 cells; format: functional
BT-549 = test: Cytotoxicity against human BT549 cells; format: functional
CAKI-1 = test: Cytotoxicity against human Caki1 cells; format: functional
Saccharomyces cerevisiae [8] = test: Growth inhibition of POS5-deficient Saccharomyces cerevisiae YPL188W mutant at 20 ug/disc after 24 to 48 hrs by agar diffusion assay; format: functional; details: read-out: DIZ; in short: as §1
SNB-19 = test: Cytotoxicity against human SNB19 cells; format: functional
NCI-H460 = test: Cytotoxicity against human NCI-H460 cells; format: functional
A498 [9] = test: Cytotoxicity against human A498 cells after 24 hrs by MTT assay; format: functional, cell-based; details: A498, 24 h; in short: as §2
HT-29 = test: Cytotoxicity against human HT-29 cells; format: functional
Hs-578T = test: Cytotoxicity against human Hs578T cells; format: functional
SN12C = test: Cytotoxicity against human SN12C cells; format: functional
Saccharomyces cerevisiae [10] = test: Growth inhibition of PST2-deficient Saccharomyces cerevisiae YDR032C mutant at 20 ug/disc 24 to 48 hrs by agar diffusion assay; format: functional; details: read-out: DIZ; in short: as §1
Saccharomyces cerevisiae [11] = test: Growth inhibition of wild type Saccharomyces cerevisiae BY4741 at 20 ug/disc after 24 to 48 hrs by agar diffusion assay; format: functional; details: read-out: DIZ; in short: as §1
HOP-92 = test: Cytotoxicity against human HOP92 cells; format: functional

Question: What does the source list for `CC1=C([Se]CC(OC(=O)[C@@H](CO)NC(=O)OC(C)(C)C)C(=O)NCCCCCC(=O)OCc2ccccc2)C(=O)c2ccccc2C1=O` (some centres not stated)?
Answer: zone of inhibition at 20 µg/disc (Saccharomyces cerevisiae [1]): 0 mm; GI50 (SW-620): 1.74 µM; LC50 (SW-620): 6.17 µM; TGI (SW-620; read-out: pTGI (converted)): 3.24 µM; IC50 (HUVEC): 35 µM; zone of inhibition at 20 µg/disc (Saccharomyces cerevisiae [2]): 0 mm; GI50 (SK-MEL-2): 2.24 µM; LC50 (SK-MEL-2): 7.41 µM; TGI (SK-MEL-2; read-out: pTGI (converted)): 4.07 µM; GI50 (SR): 1.58 µM; LC50 (SR): > 100 µM; TGI (SR; read-out: pTGI (converted)): 6.61 µM; GI50 ([3]; 786-0): 2.09 µM; LC50 ([3]; 786-0): 6.03 µM; TGI ([3]; 786-0, read-out: pTGI (converted)): 3.55 µM; GI50 (KM12): 1.51 µM; LC50 (KM12): 5.5 µM; TGI (KM12; read-out: pTGI (converted)): 2.88 µM; GI50 (SK-OV-3): 1.29 µM; LC50 (SK-OV-3): 5.13 µM; TGI (SK-OV-3; read-out: pTGI (converted)): 2.57 µM; GI50 (TK-10): 2.04 µM; LC50 (TK-10): 5.89 µM; TGI (TK-10; read-out: pTGI (converted)): 3.47 µM; GI50 (NCI-H23): 1.82 µM; TGI (NCI-H23; read-out: pTGI (converted)): 4.07 µM; GI50 (HCT-116): 1.38 µM; LC50 (HCT-116): 5.37 µM; TGI (HCT-116; read-out: pTGI (converted)): 2.75 µM; GI50 (NCI-H322M): 0.417 µM; LC50 (NCI-H322M): 27.5 µM; TGI (NCI-H322M; read-out: pTGI (converted)): 1.91 µM; zone of inhibition at 20 µg/disc (Saccharomyces cerevisiae [4]): 17 mm; GI50 (UACC-62): 1.7 µM; LC50 (UACC-62): 5.62 µM; TGI (UACC-62; read-out: pTGI (converted)): 3.09 µM; GI50 (IGROV-1): 1.78 µM; LC50 (concentration killing 50% of cells) (IGROV-1): 6.31 µM; TGI (IGROV-1; read-out: pTGI (converted)): 3.39 µM; GI50 (T47D): 1.62 µM; LC50 (T47D): 9.55 µM; TGI (T47D; read-out: pTGI (converted)): 3.98 µM; GI50 (DU-145): 1.82 µM; LC50 (DU-145): 5.89 µM; TGI (DU-145; read-out: pTGI (converted)): 3.24 µM; GI50 (A498 [5]): 2.04 µM; LC50 (50% lethal concentration) (A498 [5]): 45.7 µM; TGI (A498 [5]; read-out: pTGI (converted)): 5.89 µM; GI50 (SF-539): 1.7 µM; LC50 (SF-539): 5.62 µM; TGI (SF-539; read-out: pTGI (converted)): 3.09 µM; GI50 (SK-MEL-5): 1.58 µM; LC50 (SK-MEL-5): 5.5 µM; TGI (SK-MEL-5; read-out: pTGI (converted)): 2.95 µM; GI50 (NCI-H522): 2 µM; LC50 (NCI-H522): 6.03 µM; TGI (NCI-H522; read-out: pTGI (converted)): 3.47 µM; GI50 (MDA-MB-231): 1.66 µM; LC50 (MDA-MB-231): 6.03 µM; TGI (MDA-MB-231; read-out: pTGI (converted)): 3.16 µM; zone of inhibition at 20 µg/disc (Saccharomyces cerevisiae [6]): 0 mm; GI50 (MCF7): 1.62 µM; LC50 (MCF7): 7.08 µM; TGI (MCF7; read-out: pTGI (converted)): 3.39 µM; GI50 (HCC 2998): 2 µM; LC50 (HCC 2998): 6.17 µM; TGI (HCC 2998; read-out: pTGI (converted)): 3.47 µM; zone of inhibition at 20 µg/disc (Saccharomyces cerevisiae [7]): 0 mm; GI50 (OVCAR-3): 1.78 µM; LC50 (OVCAR-3): 5.62 µM; TGI (OVCAR-3; read-out: pTGI (converted)): 3.16 µM; GI50 (COLO 205): 1.82 µM; CC50 (COLO 205; read-out: pLC50 (the source's name) (converted)): 6.17 µM; TGI (COLO 205; read-out: pTGI (converted)): 3.31 µM; GI50 (BT-549): 1.74 µM; LC50 (BT-549): 5.62 µM; TGI (BT-549; read-out: pTGI (converted)): 3.09 µM; GI50 (CAKI-1): 1.82 µM; LC50 (CAKI-1): 6.03 µM; TGI (CAKI-1; read-out: pTGI (converted)): 3.31 µM; zone of inhibition at 20 µg/disc (Saccharomyces cerevisiae [8]): 0 mm; GI50 (SNB-19): 0.776 µM; LC50 (SNB-19): 5.01 µM; TGI (SNB-19; read-out: pTGI (converted)): 2.14 µM; GI50 (NCI-H460): 0.457 µM; LC50 (NCI-H460): 5.37 µM; TGI (NCI-H460; read-out: pTGI (converted)): 1.62 µM; IC50 (A498 [9]): 5 µM; GI50 (HT-29): 2.14 µM; LC50 (HT-29): 7.24 µM; TGI (HT-29; read-out: pTGI (converted)): 3.98 µM; GI50 (Hs-578T): 2 µM; LC50 (Hs-578T): > 100 µM; TGI (Hs-578T; read-out: pTGI (converted)): 4.68 µM; GI50 (SN12C): 1.95 µM; LC50 (SN12C): 6.61 µM; TGI (SN12C; read-out: pTGI (converted)): 3.63 µM; zone of inhibition at 20 µg/disc (Saccharomyces cerevisiae [10]): 15 mm; zone of inhibition at 20 µg/disc (Saccharomyces cerevisiae [11]): 0 mm; GI50 (HOP-92): 1.86 µM; LC50 (50% lethal concentration) (HOP-92): 5.89 µM; TGI (HOP-92; read-out: pTGI (converted)): 3.31 µM

Reference: ChEMBL document CHEMBL2177069, “Novel peptidomimetic compounds containing redox active chalcogens and quinones as potential anticancer agents” (Eur J Med Chem, 2012)
